How the values were obtained:
[1] = target: Kappa-type opioid receptor (Cavia porcellus, UniProt P41144); test: Binding affinity at kappa opioid receptor in guinea pig brain by [3H]U-69593 displacement.
How it was run: (§1)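 Adult male guinea pig whole-brain membranes in 50 mM Tris-HCl pH 7.4, preincubated 25 °C 30 min to strip endogenous peptides. Buffer contains BSA and peptidase inhibitors. Ten concentrations over 800-fold range, in duplicate. Nonspecific binding with 10 µM naltrexone. Incubated 25 °C 3 h, filtered, counted; nonlinear least-squares fit.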

Mu-type opioid receptor = Mu-type opioid receptor (Cavia porcellus, UniProt P97266); test: Binding affinity at mu opioid receptor in guinea pig brain by [3H]DAMGO displacement.
Chain of Mu-type opioid receptor (P97266 whole entry): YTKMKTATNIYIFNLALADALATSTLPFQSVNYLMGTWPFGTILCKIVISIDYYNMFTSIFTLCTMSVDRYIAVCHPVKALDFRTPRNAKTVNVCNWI
How it was run: as §1, with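 “inhibitors. Tritiated ligand at 0.75 nM (delta), 1.0 nM (mu) or 1.5 nM (kappa).” for “inhibitors.”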

Cavia porcellus = species: Cavia porcellus; test: Inhibition of electrically induced smooth muscle contraction in guinea pig ileum.; type: functional
How it was run: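 Longitudinal muscle-myenteric plexus strips from ileum of male Hartley guinea pigs (250-500 g), held in 37 °C oxygenated Krebs buffer, 1 g tension. Transmural stimulation at 0.1 Hz, 0.4-ms supramaximal pulses; no peptidase inhibitors. Cumulative agonist doses, 3 min each; % inhibition of contraction height. μ-selectivity checked with 1000 nM CTAP. IC50 from Hill-equation fit, mean of two to four tissues.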

Chain of Kappa-type opioid receptor (P41144 whole entry): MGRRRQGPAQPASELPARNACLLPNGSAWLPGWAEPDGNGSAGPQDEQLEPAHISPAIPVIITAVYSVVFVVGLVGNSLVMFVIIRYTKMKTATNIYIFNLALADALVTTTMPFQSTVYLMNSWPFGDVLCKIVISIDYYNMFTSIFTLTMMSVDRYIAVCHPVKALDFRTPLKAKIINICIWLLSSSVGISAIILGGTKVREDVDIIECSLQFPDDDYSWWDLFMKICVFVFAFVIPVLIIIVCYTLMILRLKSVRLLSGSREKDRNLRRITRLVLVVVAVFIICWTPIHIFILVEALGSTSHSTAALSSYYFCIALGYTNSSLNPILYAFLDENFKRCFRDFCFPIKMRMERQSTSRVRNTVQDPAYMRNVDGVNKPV

SMILES	IC50 [1]	IC50 (Mu-type opioid receptor)	IC50 (Cavia porcellus)
CC[C@H](C)[C@@H]1NC(=O)[C@H](CCCN=C(N)N)NC(=O)[C@H](CCCN=C(N)N)NC(=O)[C@H](NC(=O)[C@H](Cc2ccccc2)NC(=O)CNC(=O)CNC(=O)[C@@H](N)Cc2ccc(O)cc2)C(C)(C)SSC(C)(C)[C@@H](C(N)=O)NC(=O)[C@@H]2CCCN2C(=O)[C@H](CCCN=C(N)N)NC1=O	26.1 nM	224 nM	
CC[C@H](C)[C@@H]1NC(=O)[C@H](CCCN=C(N)N)NC(=O)[C@H](CCCN=C(N)N)NC(=O)[C@@H](NC(=O)[C@H](Cc2ccccc2)NC(=O)CNC(=O)CNC(=O)[C@@H](N)Cc2ccc(O)cc2)CSSC(C)(C)[C@H](C(N)=O)NC(=O)[C@@H]2CCCN2C(=O)[C@H](CCCN=C(N)N)NC1=O	1 nM	17 nM	
CC[C@H](C)[C@@H]1NC(=O)[C@H](CCCN=C(N)N)NC(=O)[C@H](CCCN=C(N)N)NC(=O)[C@H](NC(=O)[C@H](Cc2ccccc2)NC(=O)CNC(=O)CNC(=O)[C@@H](N)Cc2ccc(O)cc2)C(C)(C)SSC[C@@H](C(N)=O)NC(=O)[C@@H]2CCCN2C(=O)[C@H](CCCN=C(N)N)NC1=O	87.1 nM	87.1 nM	
CC[C@H](C)[C@@H]1NC(=O)[C@H](CCCN=C(N)N)NC(=O)[C@H](CCCN=C(N)N)NC(=O)[C@H](NC(=O)[C@H](Cc2ccccc2)NC(=O)CNC(=O)CNC(=O)[C@@H](N)Cc2ccc(O)cc2)C(C)(C)SSC(C)(C)[C@H](C(N)=O)NC(=O)[C@@H]2CCCN2C(=O)[C@H](CCCN=C(N)N)NC1=O	70.5 nM	563 nM	
CC[C@H](C)[C@H](NC(=O)[C@H](CCCN=C(N)N)NC(=O)[C@H](CCCN=C(N)N)NC(=O)[C@@H](CC(C)C)NC(=O)[C@H](Cc1ccccc1)NC(=O)CNC(=O)CNC(=O)[C@@H](N)Cc1ccc(O)cc1)C(=O)N[C@@H](CCCN=C(N)N)C(=O)N1CCC[C@H]1C(=O)N[C@@H](CCCCN)C(N)=O			94 nM
CC[C@H](C)[C@@H]1NC(=O)[C@H](CCCN=C(N)N)NC(=O)[C@H](CCCN=C(N)N)NC(=O)[C@H](NC(=O)[C@H](Cc2ccccc2)NC(=O)CNC(=O)CNC(=O)[C@@H](N)Cc2ccc(O)cc2)C(C)(C)SSC[C@H](C(N)=O)NC(=O)[C@@H]2CCCN2C(=O)[C@H](CCCN=C(N)N)NC1=O	18 nM	51.1 nM	
CC[C@H](C)[C@@H]1NC(=O)[C@H](CCCN=C(N)N)NC(=O)[C@H](CCCN=C(N)N)NC(=O)[C@H](NC(=O)[C@H](Cc2ccccc2)NC(=O)CNC(=O)CNC(=O)[C@@H](N)Cc2ccc(O)cc2)CSSC(C)(C)[C@H](C(N)=O)NC(=O)[C@@H]2CCCN2C(=O)[C@H](CCCN=C(N)N)NC1=O	100 nM	108 nM	
CC[C@H](C)[C@H](NC(=O)[C@H](CCCN=C(N)N)NC(=O)[C@H](CCCN=C(N)N)NC(=O)[C@H](CC(C)C)NC(=O)[C@H](Cc1ccccc1)NC(=O)CNC(=O)CNC(=O)[C@@H](N)Cc1ccc(O)cc1)C(=O)N[C@@H](CCCN=C(N)N)C(=O)N1CCC[C@H]1C(=O)NC(CCCCN)C(N)=O (stereo in doubt)		9.9 nM	1.07 nM
CC[C@H](C)[C@H](NC(=O)[C@H](CCCN=C(N)N)NC(=O)[C@H](CCCN=C(N)N)NC(=O)C(CC(C)C)NC(=O)[C@H](Cc1ccccc1)NC(=O)CNC(=O)CNC(=O)[C@@H](N)Cc1ccc(O)cc1)C(=O)N[C@@H](CCCN=C(N)N)C(=O)N1CCC[C@H]1C(=O)N[C@H](CCCCN)C(N)=O (stereo in doubt)		5.2 nM	0.3 nM

From ChEMBL document CHEMBL1127406 (J Med Chem, 1994)
